Laboratory results published in ChEMBL document CHEMBL1125677, “New derivatives of kanamycin B obtained by combined modifications in positions 1 and 6". Synthesis, microbiological properties, and in vitro and computer-aided toxicological evaluation” (J Med Chem, 1991).
Converted amounts (≈) assume the structure as drawn.

Columns and labels:
[1] = tested on: Bacillus subtilis; experiment: Minimum inhibitory concentration was measured against Bacillus subtilis ATCC 6633.; format: functional
Method in brief: (§1)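 Agar dilution and microtiter broth dilution, with incubation in Mueller-Hinton medium; MIC expressed in mg/L.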

[2] = tested on: Escherichia coli; experiment: Minimum inhibitory concentration was measured against Escherichia coli 001574-1 producing APH-(3'') modifying enzyme; format: functional
Method in brief: (§2)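 MICs were determined by agar dilution and by microtiter (broth) dilution in Mueller-Hinton medium against strains producing defined aminoglycoside-modifying enzymes. Values are reported in mg/L.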

[3] = tested on: Escherichia coli; experiment: Minimum inhibitory concentration was measured against Escherichia coli 71120101 producing AAD-(4')) modifying enzyme; format: functional; method in brief: as §2
[4] = tested on: Escherichia coli; experiment: Minimum inhibitory concentration was measured against Escherichia coli 72091801 producing AAC-(3)-I modifying enzyme; format: functional; method in brief: as §2
[5] = tested on: Escherichia coli; experiment: Minimum inhibitory concentration was measured against Escherichia coli 73110901 producing AAC-(6')-I) modifying enzyme; format: functional; method in brief: as §1
[6] = tested on: Escherichia coli; experiment: Minimum inhibitory concentration was measured against Escherichia coli 00000589 producing APH-(3'') modifying enzyme; format: functional; method in brief: as §2
[7] = tested on: Escherichia coli; experiment: Minimum inhibitory concentration was measured against Escherichia coli 0000JR66 producing AAD-(2'')-modifying enzyme; format: functional; method in brief: as §1
[8] = tested on: Escherichia coli; experiment: Minimum inhibitory concentration was measured against Escherichia coli OLA 290R5 producing AAD-(2'')-modifying enzyme; format: functional; method in brief: as §2
[9] = tested on: Escherichia coli; experiment: Minimum inhibitory concentration was measured against Escherichia coli ATCC 25992.; format: functional; method in brief: as §1
[10] = tested on: Enterobacter cloacae; experiment: Minimum inhibitory concentration was measured against Enterobacter cloacae ATCC 23355; format: functional; method in brief: as §1
[11] = tested on: Klebsiella pneumoniae; experiment: (§3) Minimum inhibitory concentration was measured against Klebsiella pneumoniae 7608271 producing AAC-(3)-II modifying enzyme; format: functional; method in brief: as §1
[12] = tested on: Klebsiella pneumoniae; experiment: Minimum inhibitory concentration was measured against Klebsiella pneumoniae ATCC 13883; format: functional; method in brief: as §1
[13] = tested on: Klebsiella pneumoniae; experiment: Minimum inhibitory concentration was measured against Klebsiella pneumoniae 00GT3020 producing AAD-(2'')-modifying enzyme; format: functional; method in brief: as §2
[14] = tested on: Klebsiella pneumoniae; experiment: Minimum inhibitory concentration was measured against Klebsiella pneumoniae 75012101 producing AAD-(2'')-modifying enzyme; format: functional; method in brief: as §1
[15] = tested on: Klebsiella pneumoniae; experiment: Minimum inhibitory concentration was measured against Klebsiella pneumoniae 760070702 producing AAC-(3)-I modifying enzyme; format: functional; method in brief: as §1
[16] = tested on: Pseudomonas aeruginosa; experiment: Minimum inhibitory concentration was measured against Pseudomonas aeruginosa ATCC 27853; format: functional; method in brief: as §1
[17] = tested on: Providencia stuartii; experiment: Minimum inhibitory concentration was measured against Providencia stuartii 00000164 producing AAC-(2'') modifying enzyme; format: functional; method in brief: as §1
[18] = tested on: Providencia stuartii; experiment: Minimum inhibitory concentration was measured against Providencia stuartii 72052305 producing AAC-(2'') modifying enzyme; format: functional; method in brief: as §1
[19] = tested on: Staphylococcus aureus; experiment: Minimum inhibitory concentration was measured against Staphylococcus aureus 76080401 producing AAD-(4')) modifying enzyme; format: functional; method in brief: as §1
[20] = tested on: Serratia marcescens; experiment: Minimum inhibitory concentration was measured against Serratia marcescens 75012711 producing AAD-(2'')+AAC(6'') modifying enzyme; format: functional; method in brief: as §1
[21] = tested on: Serratia marcescens; experiment: Minimum inhibitory concentration was measured against Serratia marcescens S69.; format: functional; method in brief: as §1
[22] = tested on: Staphylococcus epidermidis; experiment: Minimum inhibitory concentration was measured against Staphylococcus epidermidis ATCC 12228.; format: functional; method in brief: as §1
[23] = tested on: Serratia marcescens; experiment: Minimum inhibitory concentration was measured against Serratia marcescens ATCC 8100; format: functional; method in brief: as §1
[24] = tested on: Salmonella typhimurium; experiment: (§4) Minimum inhibitory concentration was measured against Salmonella Typhimurium ATCC 14028; format: functional, Salmonella enterica subsp. enterica serovar Typhimurium; method in brief: as §1
[25] = tested on: Staphylococcus aureus; experiment: Minimum inhibitory concentration was measured against Staphylococcus aureus ATCC 25923; format: functional; method in brief: as §1
[26] = tested on: Serratia marcescens; experiment: Minimum inhibitory concentration was measured against Serratia marcescens S20.; format: functional; method in brief: as §1
[27] = tested on: Serratia marcescens; experiment: microbe, parasite or virus in culture
[28] = tested on: Salmonella typhimurium; experiment: as §4; format: functional, salmonella typhimurium a; conditions: Salmonella enterica; method in brief: as §1
[29] = tested on: Escherichia coli; experiment: Minimum inhibitory concentration was measured against Escherichia coli 76070703 producing AAC-(3)-I modifying enzyme; format: functional; method in brief: as §2
[30] = tested on: Providencia stuartii; experiment: Minimum inhibitory concentration was measured against Providencia stuartii 75082808 producing AAC-(2'') modifying enzyme; format: functional; method in brief: as §1
[31] = tested on: Klebsiella pneumoniae; experiment: as §3; format: functional; method in brief: as §1; remark: listed apart in the source
[32] = in the assay text read “AAC-(2')” for “AAC-(2'')”

Row | Molecule | MIC [1] [µg/mL] | MIC [2] [µg/mL] | MIC [3] [µg/mL] | MIC [4] [µg/mL] | MIC [5] [µg/mL] | MIC [6] [µg/mL] | MIC [7] [µg/mL] | MIC [8] [µg/mL] | MIC [9] [µg/mL] | MIC [10] [µg/mL] | MIC [11] [µg/mL] | MIC [12] [µg/mL] | MIC [13] [µg/mL] | MIC [16] [µg/mL] | MIC [20] [µg/mL] | MIC [21] [µg/mL] | MIC [22] [µg/mL] | MIC [23] [µg/mL] | MIC [25] [µg/mL] | MIC [26] [µg/mL] | further results
1 | NCC1OC(OC2C(N)CC(N)(CO)C(OC3OC(CCl)C(O)C(N)C3O)C2O)C(N)C(O)C1O (stereo unspecified) | 1 (≈ 1.88 µM) | 2 (≈ 3.76 µM) | 128 (≈ 241 µM) | > 256 | 128 (≈ 241 µM) | > 128 | > 256 | 8 (≈ 15 µM) | 1 (≈ 1.88 µM) | 0.25 (≈ 0.47 µM) | > 256 | 0.5 (≈ 0.94 µM) | > 256 | > 128 | > 256 | > 64 | 0.5 (≈ 0.94 µM) | 2 (≈ 3.76 µM) | 0.5 (≈ 0.94 µM) | > 64 | MIC [14]: 16 µg/mL (≈ 30.1 µM); MIC [15]: 1 µg/mL (≈ 1.88 µM); MIC [17]: 256 µg/mL (≈ 481 µM); MIC [18]: 32 µg/mL (≈ 60.2 µM); MIC [19]: 256 µg/mL (≈ 481 µM); MIC ([24]; Salmonella enterica): 2 µg/mL (≈ 3.76 µM); MIC [27]: 8 µg/mL (≈ 15 µM)
2 | CC(=O)NCC1OC(OC2C(O)C(OC3OC(CN)C(O)C(O)C3N)C(N)CC2(N)CO)C(O)C(N)C1O (stereo unspecified) | 8 (≈ 14.4 µM) |  |  |  |  |  |  |  | 4 (≈ 7.21 µM) | 0.25 (≈ 0.451 µM) |  | 2 (≈ 3.61 µM) |  | > 128 |  | > 64 | 1 (≈ 1.8 µM) | 16 (≈ 28.8 µM) | 1 (≈ 1.8 µM) | > 64 | MIC [28]: 8 µg/mL (≈ 14.4 µM)
3 | [N-]=[N+]=NCC1OC(OC2C(O)C(OC3OC(CN)C(O)C(O)C3N)C(N)CC2(N)CO)C(O)C(N)C1O (stereo unspecified) | 2 (≈ 3.71 µM) |  |  |  |  |  |  |  | 1 (≈ 1.86 µM) | 0.25 (≈ 0.464 µM) |  | 0.5 (≈ 0.928 µM) |  | > 128 |  | > 64 | 1 (≈ 1.86 µM) | 2 (≈ 3.71 µM) | 0.5 (≈ 0.928 µM) | > 64 | MIC [28]: 1 µg/mL (≈ 1.86 µM)
4 | NCC[C@H](O)C(=O)N[C@@H]1C[C@H](N)[C@@H](O[C@H]2O[C@H](CN)[C@@H](O)[C@H](O)[C@H]2O)[C@H](O)[C@H]1O[C@H]1O[C@H](CO)[C@@H](O)[C@H](N)[C@H]1O [AMIKACIN] |  | 2 (≈ 3.42 µM) | 4 (≈ 6.83 µM) | 8 (≈ 13.7 µM) | 256 (≈ 437 µM) | 8 (≈ 13.7 µM) |  | 2 (≈ 3.42 µM) | 4 (≈ 6.83 µM) | 1 (≈ 1.71 µM) |  |  | 2 (≈ 3.42 µM) |  | 2 (≈ 3.42 µM) | 2 (≈ 3.42 µM) |  |  | 1 (≈ 1.71 µM) | 8 (≈ 13.7 µM) | MIC [29]: 4 µg/mL (≈ 6.83 µM); MIC [17]: 16 µg/mL (≈ 27.3 µM); MIC [18]: 1 µg/mL (≈ 1.71 µM); MIC [30, 32]: 16 µg/mL (≈ 27.3 µM); MIC [27]: 1 µg/mL (≈ 1.71 µM)
5 | CNC1C(O)C(OC2C(O)C(OC3OC([C@@H](C)N)CCC3N)C(N)CC2(N)CO)OCC1(C)O (stereo partly specified) |  |  |  |  | 8 (≈ 16.2 µM) |  | 8 (≈ 16.2 µM) |  |  |  | 1 (≈ 2.03 µM) |  |  |  | 2 (≈ 4.05 µM) |  |  |  |  |  | MIC [29]: 2 µg/mL (≈ 4.05 µM); MIC [14]: 2 µg/mL (≈ 4.05 µM); MIC [15]: 1 µg/mL (≈ 2.03 µM); MIC [30, 32]: 8 µg/mL (≈ 16.2 µM); MIC [19]: 0.5 µg/mL (≈ 1.01 µM)
6 | GENTAMICIN | 1 | 1 | 2 | 2 | 4 | 2 |  | 64 | 1 | 1 |  | 1 | 32 | 1 | 32 | 128 | 1 | 1 | 1 | 128 | MIC [29]: 128 µg/mL; MIC [31]: 256 µg/mL; MIC ([30]; pseudomonas stuartii): 64 µg/mL; MIC ([24]; Salmonella enterica subsp. enterica serovar Typhimurium): 1 µg/mL
7 | NC[C@H]1O[C@H](O[C@H]2[C@H](O)[C@@H](O[C@H]3O[C@H](CO)[C@@H](O)[C@H](N)[C@H]3O)[C@H](N)C[C@@H]2N)[C@H](N)[C@@H](O)[C@@H]1O [BEKANAMYCIN] | 0.5 (≈ 1.03 µM) |  |  |  |  |  |  |  | 1 (≈ 2.07 µM) | 0.25 (≈ 0.517 µM) |  | 0.25 (≈ 0.517 µM) |  | > 128 |  | > 64 | 0.25 (≈ 0.517 µM) | 1 (≈ 2.07 µM) | 0.5 (≈ 1.03 µM) | > 64 | MIC ([24]; Salmonella enterica): 1 µg/mL (≈ 2.07 µM)
8 | NCC1OC(OC2C(N)CC(N)(CO)C(OC3OC(CO)C(O)C(N)C3O)C2O)C(N)C(O)C1O (stereo unspecified) | 0.5 (≈ 0.974 µM) | 4 (≈ 7.79 µM) | > 128 | > 128 | > 128 | > 128 | > 128 | 8 (≈ 15.6 µM) | 0.5 (≈ 0.974 µM) | 0.25 (≈ 0.487 µM) | > 128 | 0.25 (≈ 0.487 µM) | > 128 | > 128 | > 128 | > 64 | 0.25 (≈ 0.487 µM) | 1 (≈ 1.95 µM) | 0.25 (≈ 0.487 µM) | > 64 | MIC [14]: 4 µg/mL (≈ 7.79 µM); MIC [15]: 1 µg/mL (≈ 1.95 µM); MIC [17]: > 128 µg/mL; MIC [18]: 16 µg/mL (≈ 31.2 µM); MIC [19]: > 128 µg/mL; MIC ([24]; Salmonella enterica): 1 µg/mL (≈ 1.95 µM); MIC [27]: 4 µg/mL (≈ 7.79 µM)
